# Measurements collected from several papers.
SMILES,host,medium,route,dose,setting,measurement,result
OCc1nc2ccc(NCc3ccc(C(F)(F)F)cc3)cc2[nH]1,male BALB/c mouse,plasma,intravenous,1 mg/kg,,Vd,4 L/kg
O=C1CCC(N2Cc3cc(CO)c(F)cc3C2=O)C(=O)N1 (centres unmarked),male CD-1 mouse,plasma,intravenous,1 mg/kg,,Vd,2.8 L/kg
COCC(=O)N1CCc2[nH]c3c(Cl)c(Cl)ccc3c2[C@@H]1C,C57BL/6 mouse,blood,intravenous,1 mg/kg,,Vd,1.23 L/kg
Cc1nc2ccc(OCc3ccc(C(F)(F)F)cc3)cc2[nH]1,male BALB/c mouse,plasma,oral,10 mg/kg,,Vd/F,7.35 L/kg
CCCC[C@@H](NC(=O)[C@@H](Cc1cn(C(=O)OC)c2ccccc12)NC(=O)[C@H](CC(C)(C)C)NC(=O)N1[C@H](C)CCC[C@@H]1C)C(=O)O,male CD-1 mouse,plasma,intravenous,3 mg/kg,,Vd,6.6 L/kg
CN(C)C(=O)c1cc2cnc(Nc3ccc(-c4ccc5c(=O)cc(N6CCOCC6)oc5c4)cc3)nc2n1C1CCCC1.Cl,BALB/c mouse,plasma,oral,20 mg/kg,,Vd/F,17.7 L/kg
CC(C)(C)c1sc2ncnc(Oc3c(F)cccc3OC(F)(F)F)c2c1-c1ccc(Cl)cc1,mouse,plasma,intravenous,1 mg/kg,,Vd,1.3 L/kg
NCc1cc2c(cc1F)C(=O)N(C1CCC(=O)NC1=O)C2 (centres unmarked),male CD-1 mouse,plasma,intravenous,1 mg/kg,,Vd,6.5 L/kg
C[C@@H]1COCCN1c1cc(=O)n2c(n1)N(Cc1cncc(Cl)c1)[C@H](C(F)(F)F)CC2,C57BL/6 mouse,plasma,intraperitoneal,10 mg/kg,single dose,Vd,7.05 L/kg
C=CCn1c(=O)c2cnc(Nc3ccc(N4CCN(C)CC4)cc3)nc2n1-c1ccc2c(n1)[C@@](O)(CC)CC2,mouse,plasma,intravenous,3 mg/kg,,Vd,3.4 L/kg
CC(C)[C@@H](CS(=O)(=O)C(C)C)N1C(=O)[C@@](C)(CC(=O)O)C[C@H](c2cccc(Cl)c2)[C@H]1c1ccc(Cl)cc1,FVB mouse,plasma,oral,20 mg/kg,single dose,Vd/F,12.2 L/kg
